The list is not random: actives were taken first. Their share in the collection is about 2.1%.
UCH37 inh = human UCH37 deubiquitinating enzyme inhibition | Q9Y5K5 | purified proteasome/UCH37, Ub-AMC cleavage fluorescence | inhibition, % (test concentration not listed) | 330,000 compounds, 0.33% hits | AID 588478;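 active = mean inhibition over replicate wells above about 20%, limit read from the data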;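 note: 0% = compound-free wells with enzyme and 100% = wells lacking proteasome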
Target sequence (Q9Y5K5 whole entry, looked up): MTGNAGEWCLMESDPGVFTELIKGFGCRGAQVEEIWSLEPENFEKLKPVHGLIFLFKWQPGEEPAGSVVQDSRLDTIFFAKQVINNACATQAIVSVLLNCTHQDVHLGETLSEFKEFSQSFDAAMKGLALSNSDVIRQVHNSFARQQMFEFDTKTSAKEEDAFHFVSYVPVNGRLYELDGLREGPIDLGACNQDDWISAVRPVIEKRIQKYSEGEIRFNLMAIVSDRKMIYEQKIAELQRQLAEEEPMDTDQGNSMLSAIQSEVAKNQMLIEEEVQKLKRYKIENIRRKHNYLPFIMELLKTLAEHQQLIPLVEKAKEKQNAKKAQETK
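Schedule: 30 min plus 25 min, room temperature / Material: human UCH37 within purified proteasomes / Technique: AMC fluorescence intensity at 355/460 nm / Buffer or medium: pH 7.4 Tris-HCl (50 mM) with ovalbumin, ATP-MgCl2, DTT / Controls: wells without proteasome as full block, compound-free enzyme plus substrate as uninhibited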
CRFBP-R2 agonist = CRF-BP/CRF-R2 complex agonism | 350,000 compounds, 0.46% hits | activation, % at 13.2 µM | HEK293 CRF-R2/CRF-BP, calcium dye fluorescence (FLIPR); percent of saturating CRF peptide response;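 active = activation of at least 50%, plus an integration ratio under a set limit after plate pattern correction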;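 note: plate controls were neutral control wells without compound for no effect and CRF at EC100 for full effect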
iPSC survival up = hiPSC single-cell survival enhancement; ATPlite luminescence; 100% = ROCK inhibitor wells, 0% = DMSO; survival enhancement, % at 20 µM; 360,000 compounds, 0.044% hits; AID 602274; in the data active = survival enhancement above about 18%;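 note: cells exposed to compounds for 16 hours before the ATP read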
CRFBP-R2 block = CRF-BP/CRF-R2 complex antagonism; AID 588475; 350,000 compounds, 0.59% hits; HEK293 CRF-R2/CRF-BP, CRF-induced calcium fluorescence; inhibition, % at 11.8 µM;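 active = inhibition of the ligand-induced calcium signal above about 50% at the single tested concentration, limit read from the data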
Cardio protect = modulators protecting cardiomyocytes from myocardial damage; H9c2 cardiomyocytes, H2O2 injury protection, ATPLite, 2 h; protection from H2O2 cell death, % at 20 µM; 360,000 compounds, 0.63% hits; AID 588492;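 active = compounds giving at least 50% protection of heart cells from peroxide-induced death in the single-dose screen, raw or plate-pattern-corrected value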;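 note: 0% = DMSO wells with peroxide and 100% = DMSO wells without peroxide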
beta cell repl = MIN6 beta-cell proliferation induction | MIN6 cells proliferation, ATPlite luminescence, 48 h; cells starved in 0.2% serum; 100% = growth in 10% serum | 330,000 compounds, 0.29% hits | proliferation, % at 10 µM;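 active = compounds whose signal lies at least 3.5 SD above the mean of all wells on their plate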;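 note: 0% = DMSO-treated cells in low-serum medium and 100% = 10% serum control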
Active calls of the source: *; . = no result shown.

SMILES	UCH37 inh	CRFBP-R2 agonist	iPSC survival up	CRFBP-R2 block	Cardio protect	beta cell repl
c1ccc2c(c1)OCCOCCOCCOCCOc1ccccc1OCCOCCOCCO2	4	1	-3	50*	0	-4
COc1c(Cl)cnn(-c2ccc(C)cc2)c1=O	2	-2	27*	-11	-7	-4
COc1ccc(OCC(=O)NN=Cc2ccsc2)cc1	-4	.	.	.	.	.
COc1ccc(NS(=O)(=O)c2cc([N+](=O)[O-])ccc2NN=Cc2c(C)[nH]c3ccccc23)cc1	6	.	.	.	.	.
CC1CCCCN1C(C(=O)O)c1ccccc1 (stereo unspecified)	3	-1	0	65*	3	0
O=C(CN1CCN(Cc2ccccc2)CC1)NN=Cc1ccco1	8	.	.	.	.	.
C#CCOCCOCCOCCNc1nc(N2CCN(C(=O)Cn3cc(CC(C)O)nn3)CC2)nc(N2CCN(C(=O)[C@H]([C@@H](C)O)n3cc(CCCCN)nn3)CC2)n1 (stereo partly specified)	-1	-1	0	-12	6	.
COc1cc(C(=O)NN=Cc2ccc(OC(=O)c3ccccc3)c(OC)c2)ccc1O	4	.	.	.	.	.
COc1ccc(C=NNC(=O)CN(Cc2ccccc2)S(=O)(=O)c2ccc3c(c2)OCCO3)cc1	1	.	.	.	.	.
COc1ccccc1N(CC(=O)NN=Cc1ccccc1C(=O)O)S(C)(=O)=O	6	.	.	.	.	.
O=C(CN1C(=O)CCC1=O)Nc1nc(-c2ccccn2)cs1	4	3	-1	-1	52*	1
Cc1ccc(S(=O)(=O)ON=C2CCCc3occc32)cc1	3	.	.	.	.	.
O=[N+]([O-])c1ccc(NN=Cc2cccc(O)c2)cc1	0	.	.	.	.	.
CCc1nc2ccc(C(=O)Nc3cc(-c4ccccc4)ccc3OC)cn2c1N(C)Cc1nccs1	.	.	-2	.	75*	.
COc1ccccc1N1C(=O)c2cccc3c(Cl)ccc(c23)C1=O	0	-1	-1	5	-6	1
Cc1ccc([C@H]2C(C(=O)O)=CC[C@@H](c3ccc(C)cc3)N2S(=O)(=O)c2ccc(C)cc2)cc1	1	-1	4	94*	22	-3
Nc1ccc2cc3[nH]c4cc(N)ccc4c3nc2c1	.	175*	-4	-130	-9	.
O=C(CNC(=O)c1ccncc1)NN=Cc1ccccc1[N+](=O)[O-]	4	.	.	.	.	.
CC(=O)N(Cc1c(C)nn(-c2ccccc2)c1Cl)c1ccc(Cl)cc1	1	-1	-2	32	14	-4
CCOc1ccc(NS(=O)(=O)c2ccc(C(=O)NCC3(N4CCCCC4)CCCCC3)cc2)cc1	5	62*	0	-36	1	-1
CCOC(=O)C(C)C(C)=NNC(N)=S (stereo unspecified)	3	.	.	.	.	.
COc1ccc(N2CCN(CCCNC(=O)CN3CCN(Cc4ccccc4C)C3=O)CC2)cc1	0	6	-7	56*	-20	-5
CC(C)(C)C(=O)C=c1[nH]c(=O)c(=Cc2ccc(F)cc2)s1	0	.	.	.	.	.
Cc1cc(C(F)(F)F)c(C#N)c(SCC(=O)Nc2nc3ccccc3s2)n1	-2	80*	-3	-164	-12	0
COc1ccc(OC)c(NC(=O)c2nc(S(=O)(=O)Cc3ccccc3)ncc2Cl)c1	.	-1	1	62*	-16	-7
SMILES	UCH37 inh	CRFBP-R2 agonist	iPSC survival up	CRFBP-R2 block	Cardio protect	beta cell repl
O=C(CSc1nc2ccccc2[nH]1)NN=C/C=C/c1ccccc1[N+](=O)[O-]	2	.	.	.	.	.
CS(=O)(=O)Nc1ccccc1C(=O)NCc1ccccc1Cl	.	2	-2	61*	0	-2
Cn1nc([N+](=O)[O-])nc1Oc1ccc(C(C)(C)C)cc1	4	-3	2	76*	-8	1
CN(Cc1ccccc1)S(=O)(=O)c1nnc(NC(=O)c2ccc(F)cc2)s1	0	0	0	59*	-4	-5
CC1C/C(=C/c2cccn2C)C(=O)/C(=C/c2cccn2C)C1 (stereo unspecified)	6	128*	2	-184	2	-5
Cc1cccc(OCCn2c(NC(=O)c3ccco3)nc3ccccc32)c1	-11	2	1	-55	62*	-6
O=C(NCc1ccc(F)cc1)C(=O)NCC1OCCN1C(=O)c1ccc(Cl)cc1 (stereo unspecified)	-1	-5	-3	60*	3	1
C/C(C=Nn1c(-c2n[nH]c3c2CCC3)n[nH]c1=S)=C\c1ccco1	11	.	.	.	.	.
CCCCCCc1cc2cc(C(=O)NCc3ccccc3)c(=N)oc2cc1O	-138	175*	0	-109	-17	-4
NC(CCN1CCCCC1)=NO	6	.	.	.	.	.
CCCN(C(=O)Cc1nc(N)n[nH]1)C1(C(=O)Nc2ccccc2C)CCCCC1	25*	-1	10	-1	-2	-2
Nc1nonc1-n1nnc(C(=O)NN=Cc2cccnc2)c1CSC1=NCCS1	4	.	.	.	.	.
Cc1ccc(NC(=O)c2ccc3c(=O)n4c(nc3c2)CCCCC4)nc1	0	1	0	15	-5	0
O=C(CSc1nc2ccccc2c(=O)[nH]1)Nc1cccc([N+](=O)[O-])c1	3	-1	0	3	53*	-3
Cc1cc(C)cc(-n2c(C)cc(C(=S)N3CCOCC3)c2C)c1	0	-2	0	57*	3	1
O=[N+]([O-])c1ccc(/C=C/C2=NN(c3ccccc3)C(c3ccco3)C2)cc1 (stereo unspecified)	10	182*	4	-174	-1	.
CC(SCc1ccccc1)C(=O)NN=Cc1ccc2c(c1)OCO2 (stereo unspecified)	1	.	.	.	.	.
O=c1oc2ccccc2cc1-c1nnc(-c2cccc(Br)c2)o1	-18	0	0	22	4	-2
Cc1cc(Br)cc(C=Nc2ccc(N3CCOCC3)cc2)c1O	5	0	2	6	84*	-4
CCCCC(CC)CN=C(N)NC(N)=NCCCCCCN=C(N)NC(N)=NCC(CC)CCCC (stereo unspecified)	9	112*	-4	-71	-45	-8
CCN(CC)c1ccc(/C=C(\C#N)C(N)=O)cc1	.	2	-2	-7	-8	.
O=c1c(O)c(-c2cccs2)oc2ccc(Cl)cc12	-11	267*	0	-254	74*	-6
Nc1nnc(CC(=O)NN=Cc2ccc(-c3ccc(Cl)cc3Cl)o2)s1	-8	.	.	.	.	.
CC(=NNC(=O)c1c(Cl)c(C)nn1C)c1cccc(NC(=O)COc2ccccc2)c1	-52	.	.	.	.	.
Cc1ccc(Cl)cc1N(CC(=O)N1CCOCC1)S(C)(=O)=O	0	1	-1	74*	1	0
COc1cc(NC(=S)N2CCC(C(N)=O)CC2)c(OC)cc1Cl	31*	-3	0	21	13	-2

Bioassay records as filed in PubChem BioAssay.
